Laboratory results as given in the RNAGym collection of RNA variant scans (doi:10.1126/science.aae0568).
Fewer inactive variants are shown than the library holds.

B1: tRNA (parent)
chain: GUUCCGUUGGCGUAAUGGUAACGCGUCUCCCUCCUAAGGAGAAGACUGCGGGUUCGAGUCCCGUACGGAACG

Variants of: B1
Assay: yeast fitness relative to wild type (ratio to wild type); higher = fitter; tRNA-Arg(CCU), competitive growth, 37 C, YPD
Outline: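 Gene amplicons from the start population and from each of six end populations were read by 100-nucleotide paired-end sequencing. Those end populations came from pooled Saccharomyces cerevisiae strains carrying tRNA-Arg(CCU) gene variants at the native locus, competed in YPD at 37°C for 24 hours. Fitness relative to wild type was worked out from changes in genotype frequencies. Genotypes needed ≥ 100 starting reads, and estimates < 0.5 were set to 0.5.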

Variant	yeast fitness
C27G A65C	0.641
C27U C29G A42G	≤ 0.5
C27G C46G U53G G58C C61A	≤ 0.5
C27U A36G G50A G58A A69C	≤ 0.5
C27G C46G A65G	0.631
C27G U28C G52A C60G G68U A69C	≤ 0.5
C27A U47C U64C A70C	0.535
C27G C31U G68A	≤ 0.5
C27G C29G G51C	≤ 0.5
C27G C46U A70C	0.729
C27G C46U A70G	0.727
C27G A43G U47G A70G	≤ 0.5
C27U A36U G38C A43C G63A	≤ 0.5
C27G U47G C49U C66U	0.584
C27G C30G C62A	≤ 0.5
C27G C55G A70U	0.617
C27U A40C	0.809
C27G A43C C46U C60U	0.748
C27G C33A U47A	≤ 0.5
C27U C29U C60U A69G	0.565
C27G A36G C66G	0.548
C27G C31A G56A	≤ 0.5
C27G U28G A36U A45U C49G	≤ 0.5
C27U A36G U47G G50A	≤ 0.5

Variant	yeast fitness
C27U A45C C55G G58C	≤ 0.5
C27G U32A G41A	0.671
C27G A36U G39C G68C	0.533
C27G A43C G56C	≤ 0.5
C27G C62G	0.695
C27G C62A	0.516
C27G C34A A40G	0.644
C27G A45U C55A G56A	≤ 0.5
C27G C49U A65U	≤ 0.5
C27G A42G U64C	≤ 0.5
C27G A42G A69U	≤ 0.5
C27U C29A A36U A40C G52C	0.583
C27G G48A C60G	0.751
C27G G48A C60U	≤ 0.5
C27G C49U C62U A65U	≤ 0.5
C27U A42U U53G G68C	0.545
C27G A36G A40G A69U	≤ 0.5
C27G A36G A40G A69C	≤ 0.5
C27G A36U C46U G67A	0.54
C27G A42U C49U	0.58
C27U A36U G38C A43C	≤ 0.5
C27G C34A G68C	≤ 0.5
C27A U35C A42U C55A	≤ 0.5
C27G C31U A37G G58C	≤ 0.5

Variant	yeast fitness
C27G C46U C60U A69U	≤ 0.5
C27G C34G A57G G67C A69U	≤ 0.5
C27U A69C	1.01
C27U A45G C49G A65C	≤ 0.5
C27G C55G	≤ 0.5
C27G C55U	≤ 0.5
C27A U59C C62A	≤ 0.5
C27G G48C A57U	≤ 0.5
C27G C34G C46U	0.65
C27U A36G A37G G56C	≤ 0.5
C27G C30G C31U U54C	≤ 0.5
C27G A36U	0.666
C27G A36G	0.542
C27G G41C C66U	0.747
C27G C49U A65U A70G	≤ 0.5
C27A U64A A69C	0.703
C27G A37C	0.911
C27G C29U A37G A45G C60A G68A	≤ 0.5
C27G C31A A37C G50A C61G	≤ 0.5
C27G G41C G68C	0.626
C27G G39A C46U G68A	≤ 0.5
C27U A57G	0.959
C27U A57U	0.668
C27U A57C	0.676

Variant	yeast fitness
C27G C46U G51A	0.633
C27G U32C A42C G48C C55G C60U	≤ 0.5
C27G A42C C62G	0.561
C27G C31A G58C	≤ 0.5
C27G C31U C60A	0.602
C27G C31U A42G U53C	≤ 0.5
C27U A43C G68U	0.612
C27A U28G U64C	≤ 0.5
C27G G44C A45G U64G	≤ 0.5
C27U A37U C66U	0.542
C27U A36U U54A A69C	0.624
C27G A43C C66A	≤ 0.5
C27G C31G U53A G56A G63A	0.534
C27G U53A G63A	≤ 0.5
C27G C30U A42U	0.651
C27G U28C C62G	≤ 0.5
C27G A36G A70U	≤ 0.5
C27U A36U G44A	≤ 0.5
C27G G56A A70U	0.531
C27U A43C A70U	0.749
C27A U64A G68C	≤ 0.5
C27G G56A A65G	0.535
C27G A37C G39A A45C	0.646
C27U A43U C55U A69C	≤ 0.5

Variant	yeast fitness
C27G G39C	0.585
C27G A37G G52U C61U G67A	≤ 0.5
C27G A42C G50C G56A C66G	≤ 0.5
C27G C49U U54G	≤ 0.5
C27G C31G C61G A69U	0.55
C27G C33G C55A	≤ 0.5
C27G A36U A69C	≤ 0.5
C27G C31G U59A	≤ 0.5
C27G C31G U59C	0.604
C27G U32G A42C	≤ 0.5
C27U A43C	0.965
C27U A43G	0.898
C27G G41C	1.01
C27U A45U C66U	0.7
C27G C30G A43C	≤ 0.5
C27G A36G A69U	0.641
C27G A42G	0.607
C27G A42C	0.586
C27G C31A C33G C49U G58C	≤ 0.5
C27G U53G A70G	≤ 0.5
C27G C30G U64G	≤ 0.5
C27G A43U U53C	≤ 0.5
C27U A36U A43G C46U	0.559
C27G C30A	0.632

Variant	yeast fitness
C27G C30U	0.619
C27G C29G C46A A65G C66U	≤ 0.5
C27G C33G G51C C60U C61U	≤ 0.5
C27G G41A A57C C62A	≤ 0.5
C27A U35C A57C	0.619
C27G A37G U53A	0.632
C27G C46U C62U G68C	≤ 0.5
C27U C30G A40C G44A G52A A70U	≤ 0.5
C27U A65C A70C	0.69
C27A U35C A42U A69G	≤ 0.5
C27G C46A G51A	0.525
C27G A42C C55A	0.682
C27U C30A	0.773
C27G U53C	≤ 0.5
C27G A70G	0.718
C27G U47C	0.652
C27G A36C A42U C66U	≤ 0.5
C27G C29A C62U	0.647
C27G C34G C55G U59C C60U G67U	≤ 0.5
C27G U32A G39A	0.572
C27G C31A C60G	≤ 0.5
C27G C31U U53C C66A	≤ 0.5
C27G U28A	0.596
C27G C33G G39A C46U C61U A69U	0.585

Variant	yeast fitness
C27G A43U U59G G68C	≤ 0.5
C27U C29U A36C	≤ 0.5
C27A U28A C30G G67A	0.587
C27A U54C	0.991
C27A U54A	0.727
C27G G48A G67C A69U	0.525
C27G G39C C61U	0.577
C27G C46U C61G G68U	≤ 0.5
C27A U64C	0.943
C27G G38A G67U	≤ 0.5
C27G A37G A70C	0.533
C27A U32G	0.595
C27G G48C G52C C62G	≤ 0.5
C27G G50C C60G	≤ 0.5
C27G A42U A43U	0.594
C27U C29A	0.737
C27U C29U	0.792
C27U A36C G39C G48C G63U A70U	0.636
C27G G39A C46U A70G	≤ 0.5
C27G C31A	0.501
C27G C31U	0.772
C27G C31G	0.74
C27G G39A C61G C62G	≤ 0.5
